The text below walks through data of ChEMBL document CHEMBL4699421 (RSC Med Chem, 2020).

Where a SMILES comes first, the peptide text is derived from it. [ ]: non-standard residue; d: D form. The star is where a group is joined. Cbz = O=C(OCc1ccccc1)*; Ac3c = NC1(C(=O)O)CC1

Data set [1] relates to Trypanosoma cruzi. Put plainly: Trypanocidal activity against Trypanosoma cruzi Tulahuen LacZ intracellular amastigote form infected in monkey LLC-MK2 cells incubated for 72 hrs by chlorophenol red beta-D-galactopyranoside substrate based spectrophotometric assay. It counts as functional, organism-based. The following applies: LLC-MK2, 72 h. The essentials: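 LLC-MK2 at 5 × 10^4 cells per mL infected with Tulahuen LacZ trypomastigotes at 5 × 10^5 per mL, 24 h at 37 °C, 5% CO2. Extracellular parasites washed off. Compounds 1.95–250 µM (DMSO) added for 72 h. […] Benznidazole as positive control, DMSO as negative.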

Data set [2] can be described thus: Cytotoxicity against monkey LLC-MK2 cells assessed as reduction in cell viability incubated for 72 hrs by MTT assay. The data set is classed as cell-based, Macaca mulatta. Particulars: rhesus monkey. Summed up:
(§1)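 Cells seeded at 5 × 10^4 cells per mL and grown 48 h (LLC-MK2 in RPMI; U2OS in high glucose DMEM). MTT 2.0 mg/mL added for 4 h, formazan dissolved in DMSO, read at 570 nm. CC50 from percent reduction versus untreated control.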
(Tetrazolium assays rely on reduction of a dye to a coloured formazan, in cell work by metabolically active cells.)

Data set [3] can be described thus: Cytotoxicity against human U2OS cells assessed as reduction in cell viability incubated for 72 hrs by MTT assay. The data set is classed as cell-based. The essentials: as §1
Data set [4] can be described thus: Selectivity index, ratio of CC50 for human U2OS cells assessed as reduction in cell viability incubated for 72 hrs by MTT assay to EC50 for Trypanosoma cruzi […]. The data set is classed as toxicity, cell-based. Particulars: read-out: Ratio CC50/EC50.
A short description of data set [5]: Selectivity index, ratio of CC50 for monkey LLC-MK2 cells assessed as reduction in cell viability incubated for 72 hrs by MTT assay to EC50 for Trypanosoma cruzi Tulahuen LacZ intracellular amastigote form infected in monkey LLC-MK2 cells incubated for 72 hrs by chlorophenol red beta-D-galactopyranoside substrate based spectrophotometric assay. It counts as toxicity. Particulars: read-out: Ratio CC50/EC50.

Data set [6] concerns Trypanosoma cruzi. As to the kind of experiment: Trypanocidal activity against Trypanosoma cruzi Y intracellular amastigote form infected in human U2OS cells.
Data set [7] can be described thus: Glutathione reactivity in pH 7.4 phosphate buffer assessed as half life at 2.5 mM by HPLC analysis. The following applies: phosphate buffer with glutathione. It counts as physicochemical. Summed up: (§2)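 HPLC reactivity at 37 °C in 0.05 M phosphate pH 7.4 with 1.0 mM EDTA and 5% acetonitrile, thiol glutathione or cysteine. Inhibitor solution 2.5 mM (stock). Aliquots injected over time on a 5–100% acetonitrile/water gradient with PDA detection 210–400 nm. Half-life and K from a one-phase decay fit, pseudo-first-order. Thiol-free control run for stability. Halved-concentration runs also reported.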

The nature of data set [8]: L-Cysteine reactivity in pH 7.4 phosphate buffer assessed as decay constant. The data set is classed as physicochemical. The essentials: as §2
The target of another data set is Cruzipain (Trypanosoma cruzi, UniProt P25779). Put plainly: Covalent inhibition of Trypanosoma cruzi cruzipain using Z-Phe-Arg-7-amidomethylcoumarin as substrate measured after 5 mins by fluorometric analysis. The essentials:
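Recombinant cruzain catalytic domain (no C-terminal extension), 0.15 nM, activated 20 min in 100 mM acetate pH 5.5, 300 mM NaCl, 5 mM DTT, then 2 min with inhibitor. Assay buffer adds 5% DMSO and 0.01% Triton X-100. Z-FR-AMC hydrolysis read at 355/460 nm, 37 °C, over 5 min. Wells checked for precipitation and background fluorescence.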

The nature of data set [9]: Glutathione reactivity in pH 7.4 phosphate buffer assessed decay constant at 1.25 mM. The following applies: pH 7.4, 1250 µM. The data set is classed as physicochemical. Summed up:
as §2

Data set [10] in a line: L-Cysteine reactivity in pH 7.4 phosphate buffer assessed as decay constant at 1.25 mM. It counts as physicochemical. Particulars: pH 7.4, 1250 µM. Summed up: as §2
Data set [11] in a line: L-Cysteine reactivity in pH 7.4 phosphate buffer assessed as half life at 2.5 mM by HPLC analysis. Particulars: phosphate buffer with L-cysteine. It counts as physicochemical. The essentials:
as §2

Data set [12] is described as follows: Glutathione reactivity in pH 7.4 phosphate buffer assessed as decay constant. It counts as physicochemical. Summed up:
as §2

The test system of data set [13] is Trypanosoma cruzi. As to the kind of experiment: Trypanocidal activity against Trypanosoma cruzi […] relative to benznidazole. It counts as functional.

Chain of Cruzipain (P25779 whole entry, the tested form may be a part): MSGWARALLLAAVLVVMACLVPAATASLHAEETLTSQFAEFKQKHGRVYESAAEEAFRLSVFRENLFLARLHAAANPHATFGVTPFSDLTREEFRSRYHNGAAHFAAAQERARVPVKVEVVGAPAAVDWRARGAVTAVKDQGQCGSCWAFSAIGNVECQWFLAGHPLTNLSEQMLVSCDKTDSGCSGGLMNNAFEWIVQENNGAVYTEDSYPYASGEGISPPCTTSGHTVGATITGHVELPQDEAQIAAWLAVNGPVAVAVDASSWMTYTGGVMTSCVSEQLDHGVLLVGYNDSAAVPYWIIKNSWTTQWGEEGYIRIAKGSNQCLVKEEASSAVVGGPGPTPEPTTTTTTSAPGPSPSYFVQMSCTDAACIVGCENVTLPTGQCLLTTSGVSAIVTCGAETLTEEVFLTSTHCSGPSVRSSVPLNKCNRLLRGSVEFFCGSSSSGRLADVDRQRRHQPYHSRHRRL

For the molecule `N#CCNC(=O)[C@H](Cc1ccccc1)NC(=O)OCc1ccccc1`, the results for the 50% effective concentration (EC50) in the data set on Trypanosoma cruzi [1] and with Trypanosoma cruzi [6] were > 100 µM and 3.6 µM, respectively. Also, the CC50 at 72 h in [2] and in data set [3] was > 100 µM throughout. Also, the selectivity ratio at 72 h is > 27.8 in data set [4] and 1.1 in data set [5].
Consider `COC(=O)C1=C(C#N)NC(C)=C(C(=O)OC(C)C)C1c1cccc([N+](=O)[O-])c1` (configuration not stated) [NILVADIPINE], for which the half-life at 2500 µM in data set [7] is > 5000 min. In data set [8], the K is reported as 1.41 10^-2/min.
Regarding `N#CC1(NC(=O)[C@H](Cc2ccccc2)NC(=O)c2ccccc2)CC1`, the EC50 with Trypanosoma cruzi [1] was > 100 µM. The K in [8] was 0.436 10^-2/min.
Consider `CN(C#N)N(C)C(=O)[C@H](Cc1ccccc1)NC(=O)OCc1ccccc1`, for which the results for the EC50 with Trypanosoma cruzi [1] and in the data set on Trypanosoma cruzi [6] were 21.7 µM and 3.2 µM, respectively. The values for the CC50 at 72 h in data set [2] and in [3] were 42 µM and 10.2 µM, respectively. Besides, the selectivity ratio at 72 h in data set [4] came to 3.2; in data set [5] it was 1.9.
Molecule `CCOC(=O)/C=C/C1(NC(=O)[C@H](Cc2ccccc2)NC(=O)OCc2ccccc2)CC1` displayed a concentration giving a half-maximal response (EC50) in the data set with Trypanosoma cruzi [1] of 79.6 µM. Also, in [2], the CC50 at 72 h is > 100 µM. In addition, the selectivity ratio at 72 h in data set [5] is > 1.2.
On to `O=C(N[C@@H](Cc1ccccc1)C(=O)Nc1cnoc1)OCc1ccccc1`, for which the EC50 with Trypanosoma cruzi [1] is 25.8 µM; in the data set on Trypanosoma cruzi [6], 5.1 µM. Also, the CC50 at 72 h in data set [2] and in data set [3] was > 100 µM throughout. Moreover, the selectivity ratio at 72 h in [4] was > 19.6; in data set [5] it was > 3.9.
Take `CON(C)C(=O)CNC(=O)[C@H](Cc1ccccc1)NC(=O)OCc1ccccc1`: the Ki at Cruzipain was 100 µM. The EC50 in the data set with Trypanosoma cruzi [1] was > 100 µM. Further, in data set [2], the 50% cytotoxic concentration (CC50) at 72 h was > 100 µM.
Take `O=C(N[C@@H](Cc1c[nH]c2ccccc12)C(=O)Nc1cnoc1)c1ccccc1`: the Ki at Cruzipain was 10 µM. Also, the CC50 at 72 h in data set [3] is > 100 µM. The selectivity ratio at 72 h in data set [4] is > 8.2. The molecule further had a 50% effective concentration (EC50) with Trypanosoma cruzi [6] of 22.4 µM.
As for `O=C(N[C@@H](Cc1ccccc1)C(=O)NC/C=N/O)OCc1ccccc1`, on Cruzipain, the Ki was 10 µM. Also, the CC50 at 72 h in [3] was > 100 µM. Moreover, the EC50 in the data set on Trypanosoma cruzi [6] is > 100 µM.
In the case of `CNC(=O)/C=C/C1(NC(=O)[C@H](Cc2ccccc2)NC(=O)OCc2ccccc2)CC1`, the CC50 at 72 h in data set [3] is > 100 µM. Besides, the selectivity ratio at 72 h in data set [4] is > 8.2. Besides, the EC50 in the data set on Trypanosoma cruzi [6] is 12.1 µM.
Turning to `N#CCNC(=O)[C@H](Cc1ccccc1)NC(=O)c1ccccc1`, the EC50 in the data set on Trypanosoma cruzi [1] was > 100 µM. Further, the K in data set [8] is reported as 9.33 10^-2/min.
For the molecule `N#CC1(NC(=O)[C@H](Cc2ccccc2)NC(=O)OCc2ccccc2)CC1`, the half-maximal effective concentration (EC50) is > 100 µM in the data set on Trypanosoma cruzi [1] and 1 µM in the data set with Trypanosoma cruzi [6]. In addition, the results for the CC50 at 72 h in data set [2] and in [3] were > 100 µM and 6 µM, respectively. Also, the selectivity ratio at 72 h in data set [4] was found to be 4.4.
In the case of `CC(C)C[C@H](NC(=O)c1cc(C(C)(C)C)nn1C)C(=O)N(C)N(C)C#N`, the K was 1.01 10^-2/min in data set [9] and 3.15 10^-2/min in data set [10]. The EC50 in the data set with Trypanosoma cruzi [1] and with Trypanosoma cruzi [6] was 8.4 µM each time.
As to `Cc1coc(NC(=O)[C@H](Cc2ccccc2)NC(=O)OCc2ccccc2)n1`, in the data set with Trypanosoma cruzi [1], the EC50 was > 100 µM. Moreover, in data set [2], the CC50 at 72 h was > 100 µM.
In the case of `O=C(N[C@@H](Cc1ccccc1)C(=O)Nc1cnoc1)c1ccccc1`, the Ki on Cruzipain was 20 µM. In addition, in data set [3], the cytotoxic concentration (CC50) at 72 h was > 100 µM. Moreover, in data set [4], the selectivity ratio at 72 h was > 16.6. For the same molecule, in the data set with Trypanosoma cruzi [6], the response was half-maximal at 6 µM (EC50).
Regarding `O=CC1(NC(=O)[C@H](Cc2ccccc2)NC(=O)OCc2ccccc2)CC1` (Cbz-Phe-[Ac3c]-aldehyde), the results for the concentration giving a half-maximal response (EC50) in the data set with Trypanosoma cruzi [1] and in the data set with Trypanosoma cruzi [6] were > 100 µM and 0.1 µM, respectively. For the same molecule, the CC50 at 72 h was > 100 µM in data set [2] and 3 µM in [3]. In addition, the selectivity ratio at 72 h in [4] was 58.4. The values for the half-life at 2500 µM in data set [7] and in [11] were 40 min and 22.2 min, respectively. Moreover, the K in data set [12] is listed as 1.73 10^-2/min; in data set [8], 3.12 10^-2/min. Also, the “fold change (FC)” value in the data set on Trypanosoma cruzi [13] is reported as 10.
For `CCN(CC)C(=O)/C=C/C1(NC(=O)[C@H](Cc2ccccc2)NC(=O)OCc2ccccc2)CC1`, the half-maximal effective concentration (EC50) in the data set with Trypanosoma cruzi [1] was > 100 µM. Moreover, the 50% cytotoxic concentration (CC50) at 72 h in [2] was > 100 µM.

As usually defined, the EC50 is the concentration at which the effect is half-maximal. For orientation: CC50 means the concentration giving 50% cytotoxicity. As usually defined, the half-life is the time in which the quantity being followed falls by half.
